Screening results from PubChem.
PPC-1+TRAIL kill: kills PPC-1 cancer cells in the presence of TRAIL | PPC-1 cells + TRAIL, ATPLite viability luminescence | cell killing (% activity), % at 4 µM or 5 µM | hit rate 0.41% among 220,000 | AID 1443;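 active means cell killing above 50% in the first pass at 4 µM, then a duplicate retest at 5 µM averaging 50% or more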;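 further: plate controls were cells with TRAIL plus DMSO for no effect and medium-only wells lacking cells for full effect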
STAT3 act: activators of IL-6 induced STAT3 signaling; U3A cells, IL-6 STAT3-luciferase reporter, luminescence; 100% = signal with IL-6 EC80 alone; activation (% of control), % at 5.6 µM; hit rate 0.91% among 190,000;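 active means activation above the screen-wide mean of compound activation plus 3 SD, cut at about 130% in these data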;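 further: 0% = background luminescence of wells with medium and substrate only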
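Material: STAT3-luciferase reporter U3A cells. Controls: IL-6-treated wells, 100% activation. Read-out: % activation versus median of IL-6-stimulated wells. Probe or stimulus: IL-6 stimulus at 33 ng/mL final. Timing: compound 1 h, then IL-6 6 h at 37 °C. Signal: reporter luminescence signal.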
TRAIL sens C8: caspase-8 TRAIL sensitization; hit rate 1% among 360,000; inhibition (viability loss, TRAIL sensitization), % at 10 µM; NB7+C8 cells + TRAIL, ATPlite viability luminescence; AID 624354;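 active means compounds causing at least 50% loss of cell viability in the single-dose screen, relative to plate controls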
STAT1 blocker: inhibitors of IFN-gamma induced STAT1 signaling; NIH 3T3 STAT1-luciferase reporter, luminescence; inhibition, % at 5.5 µM; hit rate 0.35% among 200,000;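 active means inhibition above a set limit, the mean inhibition across all tested compounds plus 3 SD, cut at about 34% in these data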;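 further: 0% = IFN-gamma with DMSO and 100% = IFN-gamma with 300 µM nifuroxazide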
STAT3 inh: STAT3 signaling inhibition | U3A cells, IL-6 STAT3-luciferase reporter, luminescence; host cell line lacks STAT1 | inhibition, % at 5.5 µM | hit rate 0.89% among 190,000 | AID 862;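 active means inhibition above the mean inhibition across all screened compounds plus 3 SD, cut at about 44% in these data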;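 further: 0% = DMSO only wells and 100% = 100 µM nifuroxazide control wells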
* = called active by the depositor; x = no result given; ! = not confirmed by another sample. The list is not random: actives were taken first. Their share in the collection is about 1.8%.

SMILES	PPC-1+TRAIL kill	STAT3 act	TRAIL sens C8	STAT1 blocker	STAT3 inh
COc1cccc(/C=C/C(=O)c2ccc3c(c2)OCCO3)c1OC	x	x	71*	x	x
Cn1c(=N)n(CC(=O)c2ccc(F)cc2)c2ccccc21	x	x	80*	x	x
CCOC(=O)c1cccc(NC(=O)Nc2ccc(OCC)cc2)c1	20	59	35	65*	53*
CSC(=Nc1ccccc1)N=C(SCc1ccccc1)N(C)C	x	x	91*	x	x
O=C(c1cc(-c2ccc(F)cc2)nc2ccccc12)N1CCC1	x	x	-16	x	x
O=C1C(=Cc2ccccc2Cl)CCc2ccccc21	x	x	53*	x	x
CC(=O)c1ccc(NC(=O)c2cnn3ccccc23)cc1	33	36	3	85*	83*
COC(=O)c1cc(S(=O)(=O)N2CCOCC2)c(Cl)cc1N1CCOCC1	-1	103	-8	-5	-3
CN(Cc1cnc2nc(N)nc(N)c2n1)c1ccc(C(=O)N[C@@H](CCC(=O)O)C(=O)O)cc1	x	x	85*!	x	x
O=C(CCSc1ccc(Cl)cc1)N1CCOCC1	7	102	-6	-28	1
Nc1ncnc(N)c1N=Nc1ccccc1	x	x	66*	x	x
Cc1onc(-c2ccccc2Cl)c1C(=O)O/N=C(\N)c1ccccc1	x	x	92*	x	x
COc1ccc(/C=N/Nc2cc(C)nc3ccc(OC)cc23)c(OC)c1	x	x	89*	x	x
CC(C)NC(=O)N(C)C[C@@H]1OCc2cnnn2CCCC(=O)N([C@H](C)CO)C[C@@H]1C	x	x	-7	x	x
O=C(CN1CCOCC1)N/N=C/c1cc2ccccc2nc1Cl	14	96	-3	-1	12
Cc1nc2c(ccc3nc(NC(=O)C4CC4)sc32)s1	20	157*	20	-61	-67
CC(C)NC(=O)c1cc2n(n1)C(C(F)(F)F)CC(c1ccco1)N2 (stereo not given)	8	102	9	6	9
C=CC(=O)Nc1ccc(Nc2nc(NC3CCC(N(C)C)CC3)nc3c2ncn3C(C)C)cc1 (stereo not given)	x	x	73*	x	x
CC(C)C(=O)Nc1cc2c3c(c1)CCC(=O)N3CCC2	x	x	-8	x	x
COc1cccc2c1C(=O)c1c(O)c3c(c(O)c1C2=O)C[C@](O)(C(C)=O)C[C@H]3O[C@@H]1C[C@@H](N)[C@@H](O)[C@@H](C)O1	x	x	62*	x	x
CCOC(=O)C1CCN(C(=O)C2CCN(c3ncnc4c3nc3n4CCCCC3)CC2)CC1	x	x	-5	x	x
CC(C)NC(=O)N(C)C[C@H]1Oc2ncc(Br)cc2C(=O)N([C@H](C)CO)C[C@@H]1C	x	x	4	x	x
CCN1CCN(Cc2ccc(NC(=O)c3cc(NC(=O)c4cnnc5ccccc45)cc(OC)c3)cc2C(F)(F)F)CC1	26	x	56*!	x	x
CCOC(=O)C1C(c2cc(OC)c(O)c(OC)c2)NC(=S)NC1(O)C(F)(F)F (stereo not given)	53*	98	-2	6	0
COc1c(Cl)cccc1-c1cn2ccccc2n1	39	x	73*	x	x
SMILES	PPC-1+TRAIL kill	STAT3 act	TRAIL sens C8	STAT1 blocker	STAT3 inh
CCc1ccccc1C1C(=O)c2ccccc2C1=O	x	x	48*	x	x
Cc1cc(NC(=O)CSc2nnc(-c3ccc4c(c3)OCCO4)o2)no1	45	103	49*	-3	-2
CCc1ccc(C2c3[nH]c4ccccc4c3CCN2C(=O)c2cc(C)nn2C)cc1 (stereo not given)	29	133*	18	13	-32
CCCCC1=C(C(=O)OCC)C(C(=O)OCC)Oc2ccccc21 (stereo not given)	x	x	27	x	x
COc1ccc(NC(=O)CSc2nc(N)c3cc4c(nc3n2)CCCC4)cc1	15	110	37	-6	-6
CN(CCCCCCCCCCN(C)C(=O)Oc1cccc([N+](C)(C)C)c1)C(=O)Oc1cccc([N+](C)(C)C)c1	x	x	-8	x	x
Cc1ccc(S(=O)(=O)N(C(=N)N)c2nc(N(C)C)nc(N(C)C)n2)cc1	x	x	1	x	x
COc1ccc(C2CC(c3cccs3)=NN2C(=O)CCl)cc1OC (stereo not given)	x	x	96*	x	x
CCOC(=O)c1cnc2c(Cl)c(Cl)ccc2c1N1CCN(C)CC1	8	106	59*	-4	-1
COc1ccc(-c2cc(C(=O)N/N=C/c3sccc3C)c3ccccc3n2)c(OC)c1	6	135*	24	-8	-44
O=C(Nc1nnc(SCC(=O)N2CCOCC2)s1)c1ccccc1	71*	97	75*	-17	4
COc1ccc(NC(=O)CN2C(=O)NC(C)(Cc3ccc(OC)c(OC)c3)C2=O)cc1 (stereo not given)	x	x	-6	x	x
O=C1c2ccccc2/C(=C\C#Cc2ccccn2)N1c1ccccc1	x	x	74*	x	x
CN1CCN(c2ncnc3c2ncn3[C@H]2CN(Cc3cccnc3)C[C@@H](CO)O2)CC1	x	x	6	x	x
COc1cccc(-n2nnnc2SCC(=O)Nc2ccccc2OC)c1	x	x	-4	x	x
Clc1ccc(-n2cnc3c(Cl)ncnc32)cc1Cl	x	x	74*	x	x
Nc1c(-c2ccc(C(F)(F)F)cc2)nc2ncccn12	x	x	3	x	x
CC[C@@]1(C(=O)OC)N[C@H](CN(C)C(=O)COc2ccccc2)[C@@H]2C(=O)N(C)C(=O)[C@@H]21	x	x	13	x	x
COCC(=O)N[C@@H]1c2ccccc2CC[C@@H]1OCc1ccccc1	x	x	-8	x	x
CS(=O)(=O)Nc1cccc(NC(=O)C2Cc3c(-c4ccccc4)ccnc3O2)c1 (stereo not given)	x	x	57*	x	x
COc1ccc(C(CNC(=O)C(CCSC)NC(=O)c2ccccc2Cl)N2CCCCC2)cc1 (stereo not given)	x	x	-6	x	x
Oc1ccc(C=Nc2ccc3ncccc3c2)c(O)c1	17	115	x	-5	-12
CCn1c2ccccc2c2cc(Nc3cc(C)nc4ncnn34)ccc21	32	136*	8	-2	-43
O=C(Nc1ccc(-c2cn3ccccc3n2)cc1)c1ccco1	73*	92	71*	-50	14
Cc1cc(N/N=C/c2ccc(O)cc2O)nc(-n2nc(C)cc2C)n1	55*	85	36	-3	13
CCN(CC(=O)Nc1ccccc1C(F)(F)F)C(=O)CCc1c(C)[nH]c(=O)c(C#N)c1C	x	x	-8	x	x
Cc1ccc(S(=O)(=O)CCC(=O)Nc2cccc(S(=O)(=O)N3CCCCCC3)c2)cc1	x	x	8	x	x
CCCCN1C(=O)CC2CCOC21C (stereo not given)	x	x	-5	x	x
CC(=O)c1c(C)[nH]c(C(=O)OCc2ccccc2)c1C	15	87	21	-47	18
COc1cccc(S(=O)(=O)N(C)C[C@@H]2OCc3cn(nn3)CCCC(=O)N([C@H](C)CO)C[C@H]2C)c1	x	x	-21	x	x
